Where “and” joins values, the source holds several entries; their conditions need not be identical. Equal entries are not always repeated.
Tested on: U2OS
Test: Multiplex assay against U2OS
Type: toxicity, cell-based
Conditions: human
In short: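 At seeding, live cells were stained with Hoechst33342, BioTracker Green Microtubule Cytoskeleton Dye, MitoTracker Red and Annexin V Alexa Fluor 680. After compound addition they were imaged on a CQ1 microscope at 37°C and 5% CO2, and CellPathfinder machine-learning gating sorted them into Hoechst high-intensity objects or normal cells, with normal cells further split into healthy, pyknosed or fragmented nuclei and pyknosed cells into mitotic or apoptotic. Tubulin, mitochondrial-mass and membrane-permeability phenotypes are given as per cents of cells with healthy nuclei.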

[1] = 12 h, 1 µM, compound concentration 1 uM
[2] = 12 h, 10 µM, compound concentration 10 uM
[3] = 24 h, 1 µM, compound concentration 1 uM
[4] = 24 h, 10 µM, compound concentration 10 uM
[5] = 48 h, 1 µM, compound concentration 1 uM
[6] = 48 h, 10 µM, compound concentration 10 uM

N#Cc1cc(F)cc(-c2nc(-c3ccc(F)cn3)no2)c1
Population Apoptotic (%) [1]: 55% and 100%
Population Fragmented Nuclei (%) [1]: 24% and 17%
Population Healthy Nuclei (%) [1]: 65% and 79%
Population Hoechst High Intensity Objects (%) [1]: 1% and 0%
Population Membrane Permeable-Phenotype (%) [1]: 5% and 6%
Population Mitochondria Different-Phenotype (%) [1]: 0% and 5%
Population Normal (%) [1]: 98% and 99%
Population Pyknosed Nuclei (%) [1]: 10% and 4%
Population Tubulin-Different-Phenotype (%) [1]: 3% and 2%
Total Cell Count [1]: 178 and 101
Population Apoptotic (%) [2]: 76% and 88%
Population Fragmented Nuclei (%) [2]: 33% and 12%
Population Healthy Nuclei (%) [2]: 59% and 81%
Population Hoechst High Intensity Objects (%) [2]: 1%
Population Membrane Permeable-Phenotype (%) [2]: 8% and 7%
Population Mitochondria Different-Phenotype (%) [2]: 2% and 4%
Population Mitotic Cells (%) [2]: 23% and 11%
Population Normal (%) [2]: 98%
Population Pyknosed Nuclei (%) [2]: 6%
Population Tubulin-Different-Phenotype (%) [2]: 2% and 1%
Total Cell Count [2]: 196 and 151
Population Apoptotic (%) [3]: 90%
Population Fragmented Nuclei (%) [3]: 22% and 8%
Population Healthy Nuclei (%) [3]: 66% and 84%
Population Hoechst High Intensity Objects (%) [3]: 4% and 0%
Population Membrane Permeable-Phenotype (%) [3]: 8% and 2%
Population Mitochondria Different-Phenotype (%) [3]: 0% and 3%
Population Mitotic Cells (%) [3]: 9% and 10%
Population Normal (%) [3]: 95% and 99%
Population Pyknosed Nuclei (%) [3]: 11% and 8%
Population Tubulin-Different-Phenotype (%) [3]: 4% and 2%
Total Cell Count [3]: 197 and 126
Population Apoptotic (%) [4]: 93% and 88%
Population Healthy Nuclei (%) [4]: 60% and 85%
Population Hoechst High Intensity Objects (%) [4]: 1% and 0%
Population Membrane Permeable-Phenotype (%) [4]: 7% and 5%
Population Mitochondria Different-Phenotype (%) [4]: 0% and 1%
Population Mitotic Cells (%) [4]: 6% and 11%
Population Normal (%) [4]: 98% and 99%
Population Pyknosed Nuclei (%) [4]: 7% and 4%
Population Tubulin-Different-Phenotype (%) [4]: 2% and 1%
Total Cell Count [4]: 230 and 216
Population Apoptotic (%) [5]: 96% and 100%
Population Fragmented Nuclei (%) [5]: 18% and 15%
Population Healthy Nuclei (%) [5]: 71% and 79%
Population Hoechst High Intensity Objects (%) [5]: 1%
Population Membrane Permeable-Phenotype (%) [5]: 4%
Population Mitochondria Different-Phenotype (%) [5]: 0% and 3%
Population Mitotic Cells (%) [5]: 3% and 0%
Population Normal (%) [5]: 98%
Population Pyknosed Nuclei (%) [5]: 9% and 5%
Population Tubulin-Different-Phenotype (%) [5]: 2% and 1%
Total Cell Count [5]: 290 and 199
Population Apoptotic (%) [6]: 85% and 94%
Population Fragmented Nuclei (%) [6]: 30% and 10%
Population Healthy Nuclei (%) [6]: 62% and 84%
Population Hoechst High Intensity Objects (%) [6]: 1%
Population Membrane Permeable-Phenotype (%) [6]: 6% and 4%
Population Mitochondria Different-Phenotype (%) [6]: 2%
Population Mitotic Cells (%) [6]: 14% and 5%
Population Normal (%) [6]: 98%
Population Pyknosed Nuclei (%) [6]: 7% and 5%
Population Tubulin-Different-Phenotype (%) [6]: 3% and 2%
Total Cell Count [6]: 282 and 344

Cc1noc(-c2ccc(-c3ccc(CC(=O)O)cc3)cc2)c1NC(=O)O[C@H](C)c1ccccc1Cl
Population Apoptotic (%) [1]: 95% and 85%
Population Fragmented Nuclei (%) [1]: 21% and 19%
Population Healthy Nuclei (%) [1]: 69% and 74%
Population Hoechst High Intensity Objects (%) [1]: 4% and 0%
Population Membrane Permeable-Phenotype (%) [1]: 7% and 2%
Population Mitochondria Different-Phenotype (%) [1]: 5% and 2%
Population Mitotic Cells (%) [1]: 5% and 14%
Population Normal (%) [1]: 95% and 99%
Population Pyknosed Nuclei (%) [1]: 9% and 7%
Population Tubulin-Different-Phenotype (%) [1]: 4%
Total Cell Count [1]: 231 and 101
Population Apoptotic (%) [2]: 78% and 71%
Population Fragmented Nuclei (%) [2]: 29% and 11%
Population Healthy Nuclei (%) [2]: 61% and 83%
Population Hoechst High Intensity Objects (%) [2]: 2%
Population Membrane Permeable-Phenotype (%) [2]: 11% and 6%
Population Mitochondria Different-Phenotype (%) [2]: 4% and 2%
Population Mitotic Cells (%) [2]: 21% and 28%
Population Normal (%) [2]: 97%
Population Pyknosed Nuclei (%) [2]: 9% and 5%
Population Tubulin-Different-Phenotype (%) [2]: 6%
Total Cell Count [2]: 242 and 138
Population Apoptotic (%) [3]: 96% and 77%
Population Fragmented Nuclei (%) [3]: 19% and 15%
Population Healthy Nuclei (%) [3]: 70% and 77%
Population Hoechst High Intensity Objects (%) [3]: 2% and 0%
Population Membrane Permeable-Phenotype (%) [3]: 5% and 4%
Population Mitochondria Different-Phenotype (%) [3]: 4% and 3%
Population Normal (%) [3]: 97% and 99%
Population Pyknosed Nuclei (%) [3]: 9% and 7%
Population Tubulin-Different-Phenotype (%) [3]: 3% and 6%
Total Cell Count [3]: 277 and 125
Population Apoptotic (%) [4]: 92% and 90%
Population Fragmented Nuclei (%) [4]: 24% and 12%
Population Healthy Nuclei (%) [4]: 65% and 80%
Population Hoechst High Intensity Objects (%) [4]: 1% and 2%
Population Membrane Permeable-Phenotype (%) [4]: 11% and 7%
Population Mitochondria Different-Phenotype (%) [4]: 2%
Population Mitotic Cells (%) [4]: 7% and 9%
Population Normal (%) [4]: 98% and 97%
Population Pyknosed Nuclei (%) [4]: 10% and 7%
Population Tubulin-Different-Phenotype (%) [4]: 5% and 4%
Total Cell Count [4]: 260 and 154
Population Apoptotic (%) [5]: 97% and 86%
Population Fragmented Nuclei (%) [5]: 15% and 18%
Population Healthy Nuclei (%) [5]: 75% and 72%
Population Hoechst High Intensity Objects (%) [5]: 1% and 0%
Population Membrane Permeable-Phenotype (%) [5]: 6%
Population Mitochondria Different-Phenotype (%) [5]: 3% and 4%
Population Normal (%) [5]: 98% and 100%
Population Pyknosed Nuclei (%) [5]: 9% and 8%
Population Tubulin-Different-Phenotype (%) [5]: 3% and 4%
Total Cell Count [5]: 408 and 170
Population Apoptotic (%) [6]: 92% and 85%
Population Fragmented Nuclei (%) [6]: 19% and 9%
Population Healthy Nuclei (%) [6]: 72% and 78%
Population Hoechst High Intensity Objects (%) [6]: 3% and 4%
Population Membrane Permeable-Phenotype (%) [6]: 7% and 6%
Population Mitochondria Different-Phenotype (%) [6]: 3% and 2%
Population Mitotic Cells (%) [6]: 7% and 14%
Population Normal (%) [6]: 96% and 95%
Population Pyknosed Nuclei (%) [6]: 8% and 11%
Population Tubulin-Different-Phenotype (%) [6]: 5% and 4%
Total Cell Count [6]: 344 and 241
